Measurements reported in ChEMBL document CHEMBL1649446, “Comparative antipneumococcal activities of sulopenem and other drugs” (2009).

What was measured:
Assay type in all cases: functional
[1] = test system: Streptococcus pneumoniae; experiment: Antimicrobial activity against Streptococcus pneumoniae isolate 1394 by agar dilution method
[2] = test system: Streptococcus pneumoniae; experiment: Antimicrobial activity against penicillin-susceptible Streptococcus pneumoniae by agar dilution method
[3] = test system: Streptococcus pneumoniae; experiment: Antimicrobial activity against Streptococcus pneumoniae isolate 1384 by agar dilution method
Outline: (§1)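 Agar dilution MIC on Mueller-Hinton agar with 5% sheep blood, inocula 10^4 CFU/spot; amoxicillin-clavulanate combined 1:2; S. pneumoniae ATCC 49619 quality control each run.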

[4] = test system: Streptococcus pneumoniae; experiment: Antimicrobial activity against Streptococcus pneumoniae isolate 3455 by agar dilution method
[5] = test system: Streptococcus pneumoniae; experiment: Antimicrobial activity against Streptococcus pneumoniae isolate 2874 by agar dilution method; outline: as §1
[6] = test system: Streptococcus pneumoniae; experiment: Antimicrobial activity against Streptococcus pneumoniae 11 by time-kill analysis
Outline: (§2)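 Time-kill in cation-adjusted Mueller-Hinton broth with 5% lysed horse blood; inocula 5 × 105 to 5 × 10^6 CFU/ml; drugs at MIC, 2× and 4× MIC; 35°C shaking water bath; viable counts at 0, 3, 6, 12, 24 h. Bactericidal = ≥3 log10 CFU/ml (99.9%) drop from original inoculum; 90%/99%/99.9% killing scored per strain.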

[7] = test system: Streptococcus pneumoniae; experiment: Antimicrobial activity against Streptococcus pneumoniae isolate 3791 by agar dilution method; outline: as §1
[8] = test system: Streptococcus pneumoniae; experiment: Antimicrobial activity against Streptococcus pneumoniae isolate 2686 by agar dilution method; outline: as §1
[9] = test system: Streptococcus pneumoniae; experiment: Antimicrobial activity against Streptococcus pneumoniae isolate 3374 by agar dilution method; outline: as §1
[10] = test system: Streptococcus pneumoniae; experiment: Antimicrobial activity against Streptococcus pneumoniae 5 by time-kill analysis
Outline: as §2, with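 “12 and” for “12,”, “if” for “=”, “reduction” for “drop”, “90% and 99%” for “90%/99%/99.9%”, “also scored.” for “scored per strain.”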

[11] = test system: Streptococcus pneumoniae; experiment: Antimicrobial activity against Streptococcus pneumoniae 7 by time-kill analysis; outline: as §2
[12] = test system: Streptococcus pneumoniae; experiment: Antimicrobial activity against Streptococcus pneumoniae isolate 37 by agar dilution method; outline: as §1
[13] = test system: Streptococcus pneumoniae; experiment: Antimicrobial activity against penicillin-resistant Streptococcus pneumoniae by agar dilution method; outline: as §1
[14] = test system: Streptococcus pneumoniae; experiment: Antimicrobial activity against Streptococcus pneumoniae isolate 33 by agar dilution method; outline: as §1
[15] = test system: Streptococcus pneumoniae; experiment: Antimicrobial activity against Streptococcus pneumoniae isolate 3458 by agar dilution method
[16] = test system: Streptococcus pneumoniae; experiment: Antimicrobial activity against Streptococcus pneumoniae isolate 1147 by agar dilution method; outline: as §1
[17] = test system: Streptococcus pneumoniae; experiment: Antimicrobial activity against Streptococcus pneumoniae isolate 3260 by agar dilution method
[18] = test system: Streptococcus pneumoniae; experiment: Antimicrobial activity against Streptococcus pneumoniae 9 by time-kill analysis
Outline: as §2, with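 “12 and” for “12,”, “if” for “=”, “reduction” for “drop”, “90% and 99%” for “90%/99%/99.9%”, “also scored.” for “scored per strain.”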

[19] = test system: Streptococcus pneumoniae; experiment: Antimicrobial activity against Streptococcus pneumoniae 8 by time-kill analysis; outline: as §2
[20] = test system: Streptococcus pneumoniae; experiment: Antimicrobial activity against Streptococcus pneumoniae isolate 3346 by agar dilution method
[21] = test system: Streptococcus pneumoniae; experiment: Antimicrobial activity against Streptococcus pneumoniae isolate 3412 by agar dilution method; outline: as §1
[22] = test system: Streptococcus pneumoniae; experiment: Antimicrobial activity against Streptococcus pneumoniae isolate 1146 by agar dilution method; outline: as §1
[23] = test system: Streptococcus pneumoniae; experiment: Antimicrobial activity against Streptococcus pneumoniae isolate 3587 by agar dilution method
[24] = test system: Streptococcus pneumoniae; experiment: Antimicrobial activity against Streptococcus pneumoniae 10 by time-kill analysis; outline: as §2
[25] = test system: Streptococcus pneumoniae; experiment: Antimicrobial activity against Streptococcus pneumoniae isolate 24 by agar dilution method
[26] = test system: Streptococcus pneumoniae; experiment: Antimicrobial activity against Streptococcus pneumoniae isolate 1564 by agar dilution method
[27] = test system: Streptococcus pneumoniae; experiment: Antimicrobial activity against penicillin-intermediate Streptococcus pneumoniae by agar dilution method
[28] = test system: Streptococcus pneumoniae; experiment: Antimicrobial activity against Streptococcus pneumoniae isolate 2880 by agar dilution method; outline: as §1
[29] = test system: Streptococcus pneumoniae; experiment: Antimicrobial activity against Streptococcus pneumoniae isolate 4755 by agar dilution method; outline: as §1
[30] = test system: Streptococcus pneumoniae; experiment: Antimicrobial activity against Streptococcus pneumoniae isolate 3263 by agar dilution method
[31] = test system: Streptococcus pneumoniae; experiment: Antimicrobial activity against Streptococcus pneumoniae isolate 2688 by agar dilution method; outline: as §1
[32] = test system: Streptococcus pneumoniae; experiment: Antimicrobial activity against Streptococcus pneumoniae 3 by time-kill analysis; outline: as §2
[33] = test system: Streptococcus pneumoniae; experiment: Antimicrobial activity against Streptococcus pneumoniae 6 by time-kill analysis; outline: as §2
[34] = test system: Streptococcus pneumoniae; experiment: Antimicrobial activity against Streptococcus pneumoniae isolate 4747 by agar dilution method; outline: as §1
[35] = test system: Streptococcus pneumoniae; experiment: Antimicrobial activity against Streptococcus pneumoniae 1 by time-kill analysis
Outline: as §2, with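 “12 and” for “12,”, “if” for “=”, “reduction” for “drop”, “90% and 99%” for “90%/99%/99.9%”, “also scored.” for “scored per strain.”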

[36] = test system: Streptococcus pneumoniae; experiment: Antimicrobial activity against Streptococcus pneumoniae 19A by agar dilution method; outline: as §1
[37] = test system: Streptococcus pneumoniae; experiment: Antimicrobial activity against Streptococcus pneumoniae isolate 3481 by agar dilution method; outline: as §1
[38] = test system: Streptococcus pneumoniae; experiment: Antimicrobial activity against Streptococcus pneumoniae isolate 2617 by agar dilution method; outline: as §1
[39] = test system: Streptococcus pneumoniae; experiment: Antimicrobial activity against Streptococcus pneumoniae isolate 1397 by agar dilution method; outline: as §1
[40] = test system: Streptococcus pneumoniae; experiment: Antimicrobial activity against Streptococcus pneumoniae isolate 3275 by agar dilution method; outline: as §1
[41] = test system: Streptococcus pneumoniae; experiment: Antimicrobial activity against Streptococcus pneumoniae 4 by time-kill analysis; outline: as §2
[42] = test system: Streptococcus pneumoniae; experiment: Antimicrobial activity against Streptococcus pneumoniae isolate 1424 by agar dilution method; outline: as §1
[43] = test system: Streptococcus pneumoniae; experiment: Antimicrobial activity against Streptococcus pneumoniae isolate 1055 by agar dilution method
[44] = test system: Streptococcus pneumoniae; experiment: Antimicrobial activity against Streptococcus pneumoniae isolate 3282 by agar dilution method
[45] = test system: Streptococcus pneumoniae; experiment: Antimicrobial activity against Streptococcus pneumoniae 2 by time-kill analysis; outline: as §2
[46] = test system: Streptococcus pneumoniae; experiment: Antimicrobial activity against Streptococcus pneumoniae isolate 3681 by agar dilution method; outline: as §1
[47] = test system: Streptococcus pneumoniae; experiment: Antimicrobial activity against Streptococcus pneumoniae 12 by time-kill analysis; outline: as §2

C[C@@H](O)[C@H]1C(=O)N2C(C(=O)O)=C(S[C@@H]3CN[C@H](C(=O)N(C)C)C3)[C@H](C)[C@H]12 [MEROPENEM]
1 mg/L: MIC [4] | MIC [5] | MIC [6] | MIC [11] | MIC [12] | MIC [14] | MIC [15] | MIC [19] | MIC [22] | MIC50 [36] | MIC90 [36]
0.5 mg/L: MIC [1] | MIC [8] | MIC50 [13] | MIC90 [13] | MIC [23] | MIC [25] | MIC [28] | MIC [31] | MIC [39] | MIC [41] | MIC [42] | MIC [43] | MIC [47]
0.016 mg/L: MIC50 [2] | MIC90 [2] | MIC [35]
0.06 mg/L: MIC [24] | MIC50 [27]
2 mg/L: MIC [10] | MIC [16]
0.12 mg/L: MIC [18] | MIC [33]
0.125 mg/L: MIC [26] | MIC [40]
0.25 mg/L: MIC [3] | MIC [7] | MIC [9] | MIC [17] | MIC [20] | MIC [21] | MIC90 [27] | MIC [29] | MIC [30] | MIC [32] | MIC [34] | MIC [37] | MIC [38] | MIC [44] | MIC [46]
0.008 mg/L: MIC [45]
